# Screening results deposited in PubChem BioAssay by Broad Institute.
# CSC inhib = blocks cancer stem cells; cancer stem cell-like cells viability, luminescence; inhibition, % at 7.5 µM; 1.1% of 300,000 active; AID 2717; in the data active = inhibition above about 75%; inconclusive = no clear call, values can overlap the other calls; tested in HMLE shEcad cells
# HIF act = HIF pathway transcriptional activation; U2OS HRE-luciferase reporter, luminescence; normalized: DMSO 0%, desferrioxamine 100%; activation, % at 7.5 µM (by protocol); 0.32% of 300,000 active; AID 1910;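 active = mean activation of at least 10% of the iron chelator positive control signal, with at least half of replicates also reaching 10%; inconclusive = mean and replicate majority disagree about reaching 10%; inactive = mean and most replicates under 10%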
# Calb FLC = affects C. albicans growth with fluconazole | 0.57% of 300,000 active | C. albicans CaCi-2 (fluconazole-resistant clinical isolate) + fluconazole, Alamar Blue growth, 48 h | growth inhibition, % (test concentration not listed) | AID 1979;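 active = growth inhibition above about 58% in most replicates, limit read from the data, passing the limit was not always enough; inconclusive = exactly half the replicates above a set limit; inactive = most replicates below a set limit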;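 also: all wells also contain fluconazole at 8 µg/ml as a sub-toxic cotreatment; 0% = median of DMSO wells and 100% = median of geldanamycin control wells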
# PolyA inhibitor = inhibitors of polyadenylation in S. cerevisiae; S. cerevisiae SKY197-pL101 polyadenylation reporter, beta-gal luminescence; efflux-impaired pdr1/pdr3 knockout yeast; score 100 = 6 SD above DMSO; 0.02% of 300,000 active; activity score, % at 12 µM;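 active = lowest replicate activity score at least 50, where 100 means six control SD above control mean; inconclusive = lowest score under 50 but half or more replicates reach 50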;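 also: yeast exposed to compound for 9 h at 30 °C; higher score means more reporter readthrough which indicates perturbed polyadenylation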
# Beta apoptosis = beta cell apoptosis inhibition; 0.8% of 300,000 active; protection from apoptosis, % (concentration not given with the values); AID 435005; INS-1E cytokine-induced death, ATP luminescence, 48 h; percent of positive-control rescue, neutral wells zero;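 active = Every replicate reaches about 75%, or at least half do and their mean reaches it too, limit read from the data; inconclusive = At least half of replicates reach the limit but their mean does not; inactive = Under half of replicates reach the limit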;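 also: 0% = cytokine-treated negative control wells and 100% = positive control rescue; higher means more ATP so stronger rescue from cytokine killing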
# T cruzi repl = blocks replication of Trypanosoma cruzi; T. cruzi beta-gal in NIH3T3, luminescence, 90 h; inhibition, % (no concentration beside the values); 1.4% of 300,000 active; AID 1885;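 active = mean inhibition across valid replicates above about 55%, limit read from the data; inconclusive = mean below that limit but half or more replicates reach it; inactive = mean below it, under half of replicates reach it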;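 also: signal also drops with host cell toxicity which is not excluded here; 0% = plate median of DMSO wells and 100% = zero luminescence signal; higher percent means less beta-gal luminescence so fewer parasites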
#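 assay system = mouse NIH/3T3 fibroblasts infected with β-gal-expressing T. cruzi Tulahuen C4 | input = 5,000 NIH/3T3 host cells per well | buffer or medium = DMEM plus 2% FBS | timing = 3 h host attachment, then at least 90 h co-culture | measured by = GalScreen luminescence, 60 min | evaluation = luminescence reflecting intracellular parasite burden, expressed as percent inhibition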
# * hit, by the source's call; ? = inconclusive; · = not tested or not shown. Most compounds without a hit are left out; they make up all but 3.1% or so of the library.
SMILES,CSC inhib,HIF act,Calb FLC,PolyA inhibitor,Beta apoptosis,T cruzi repl
O=C(NNC1=C(C(=O)C(F)(F)F)CCC1)c1cccc(O)c1,-8,0,-24,19,-6,2
N#Cc1nnn(-c2ccc(Cl)cc2)c1N,·,0,-5,-3,1,-7
COc1ccc(-c2n(Cc3ccccc3)c3ccccc3[n+]2Cc2ccccc2)cc1,25,0,?,7,113*,45
CCn1c2ccccc2c2cc(NC(=O)Cc3ccc(S(=O)(=O)N4CCOCC4)s3)ccc21,58,1,7,4,8,69*
Cc1oc2c(c(=O)c1C)C(=O)CC(c1ccccc1)C2 (stereo unspecified),-14,0,-2,2,·,-7
Cc1cc(C)c2nc(N3CCC(C(=O)NCCCN4CC(C)CC(C)C4)CC3)sc2c1 (stereo unspecified),15,0,19,-1,51,59*
Clc1ccc(-c2csc(N/N=C\c3cccnc3)n2)cc1,-13,2,-15,-34,2,55*
CC1CC(C)CN(c2ncc3c(n2)CC(c2ccccc2Cl)CC3=O)C1 (stereo unspecified),84*,0,?,1,9,32
CC(C)N(C(=O)N1CCN(c2ccnc3cc(Cl)ccc23)CC1)C(C)C,·,0,20,-9,·,6
CCCN1CCc2c(sc(NC(=O)c3ccc(S(=O)(=O)N(C)c4ccccc4)cc3)c2C(=O)NC)C1,78*,0,5,-8,8,35
COc1cccc(/C=C/C(=O)c2ccc3c(c2)OCO3)c1OC,17,·,·,·,-8,·
CN(Cc1ccco1)Cc1ccc(O)c2ncccc12,-4,·,·,·,1,·
Nc1nonc1-n1nnc(C(=O)N/N=C/c2ccccc2)c1CN1CCc2ccccc21,·,-1,-1,-8,-1,9
COc1ccc(C)cc1NC(=O)c1ccc([N+](=O)[O-])cc1[N+](=O)[O-],5,-1,9,-15,5,71*
CC(C)c1ccc(NC(=O)NC2CCN(CC(=O)Nc3cccc4ccccc34)CC2)cc1,20,0,18,-3,9,56*
O=[N+]([O-])c1ccc(N=Nc2c(O)[nH]c3ccc(F)cc23)cc1,45,1,-18,-21,35,5
Cc1cc2nc3ccc(=[N+](C)C)cc-3sc2cc1N,·,-3,26,19,·,69*
O=C(N/N=C/c1ccccn1)c1ccc(Br)cc1,15,16*,-14,-4,4,0
FC(F)(F)c1ccc(-c2nc(=S)[nH][nH]2)cc1,-9,96*,0,-16,-5,-28
O=C(NNC(=O)C12CC3CC(CC(C3)C1)C2)c1cnccn1,5,0,104*,-2,1,-26
CCCCN(CC)CCCNC(=O)C1CCN(c2ncnc3c2sc2cccc(F)c23)CC1,11,0,7,2,0,70*
CC(C(=O)NCCSCc1cccc(Cl)c1)N(c1ccccc1)S(C)(=O)=O (stereo unspecified),9,1,18,-9,1,-12
C(=N\Nc1nc(N2CCCC2)nc(N2CCCC2)n1)/c1cccnc1,13,0,-8,19,-2,-7
COc1ccc(C)cc1-n1c(SCC(=O)NC2CC2)nc2ccccc2c1=O,7,·,·,·,1,·
Cc1noc(C)c1S(=O)(=O)Nc1ccc2c(c1)CC(=O)N([C@H](C)CO)C[C@H](C)[C@@H](CN(C)CC1CC1)O2,·,·,·,·,-3,·
SMILES,CSC inhib,HIF act,Calb FLC,PolyA inhibitor,Beta apoptosis,T cruzi repl
CC(C)CN1C(=O)NC2(CCCc3ccccc32)C1=O (stereo unspecified),-15,-1,-11,21,-2,-17
CC1CCCN(CCOCCSc2ccccc2)C1 (stereo unspecified),48,0,0,-7,-8,60*
Cc1ccc(O)c(N=Cc2cc(Cc3ccccc3)cc([N+](=O)[O-])c2O)c1,·,0,98*,-33,·,-12
Fc1ccccc1C1c2[nH]c3ccccc3c2CCN1Cc1cccn1-c1ncccn1 (stereo unspecified),5,0,-12,-4,1,77*
Cn1c(=O)c([N+](=O)[O-])c(Cl)c2ccccc21,·,0,1,-6,·,88*
Cc1ccc(S(=O)(=O)c2ccc([N+](=O)[O-])cn2)cc1,100*,3,-6,-10,105*,67*
CC(=O)c1cccc(CN2CCC(C(=O)Nc3ccc(-c4cccc(C)c4)cc3)CC2)c1,45,-20,-12,8,·,8
O=C(Cc1ccc([N+](=O)[O-])cc1)N1CCCCCC1,2,0,-17,5,·,-24
CCOC(=O)C1(CCc2ccccc2)CCN(Cc2cnc(N(C)C)s2)CC1,-2,-2,-44,-1,4,44
COc1ccc(NS(=O)(=O)c2cccc(NC(=O)c3ccc(S(=O)(=O)N4CCCCCC4)cc3)c2)cc1,·,-1,-25,20,100*,-5
CN(Cc1nc(Cc2cccc(F)c2)no1)CC1CCOCC1,-1,0,-12,-7,-2,-16
Cc1cccc(C(=O)NC(C(=O)Nc2cccc(S(=O)(=O)N3CCCC3)c2)C(C)C)c1 (stereo unspecified),-5,·,·,·,-5,·
